Laboratory results taken from ChEMBL document CHEMBL1806419, “18β-Glycyrrhetinic acid derivatives induced mitochondrial-mediated apoptosis through reactive oxygen species-mediated p53 activation in NTUB1 cells” (Bioorg Med Chem, 2011).
pIC50: −log10 of the molar value. Activity calls are given as the source filed them. The calls are words filed in the database; no cut-off is given here.

Legend:
[1] = Induction of apoptosis in human NTUB1 cells assessed as increase in JC-1 probe monomers at 50 uM after 24 hrs by flow cytometric analysis; assay type: functional
How it was run: (§1)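 NTUB1 cells (3×10^5) treated with 10, 25 or 50 µM (10 µM CCCP control), then loaded with 1 µM JC-1 in medium 30 min; washed in PBS, trypsinized, resuspended in PBS/2% BSA; green monomer (R2) and red aggregate (R1) fluorescence by flow cytometry, aggregate/monomer ratio representing membrane potential.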

[2] = target: Cellular tumor antigen p53 (Homo sapiens) (UniProt P04637); experiment: Increase in p53 phosphorylation in human NTUB1 cells after 24 hrs by Western blot analysis; assay type: cell-based
Sequence of Cellular tumor antigen p53 (Homo sapiens) (P04637 whole entry, looked up): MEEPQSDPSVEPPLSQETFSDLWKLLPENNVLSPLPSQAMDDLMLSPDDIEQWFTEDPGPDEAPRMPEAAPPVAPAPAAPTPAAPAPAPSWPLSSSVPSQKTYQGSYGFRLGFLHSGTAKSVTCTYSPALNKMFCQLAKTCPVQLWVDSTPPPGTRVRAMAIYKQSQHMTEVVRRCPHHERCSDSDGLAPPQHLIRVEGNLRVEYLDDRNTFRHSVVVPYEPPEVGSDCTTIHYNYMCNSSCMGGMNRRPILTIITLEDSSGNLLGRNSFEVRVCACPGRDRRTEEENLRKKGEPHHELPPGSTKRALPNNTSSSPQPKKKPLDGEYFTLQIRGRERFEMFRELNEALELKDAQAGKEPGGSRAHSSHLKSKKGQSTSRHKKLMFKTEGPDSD
How it was run: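 NTUB1 cells exposed 24 h to 0–50 µM (10 µM cisplatin comparator), or to 50 µM with or without 1 mM NAC; lysed in boiled sample buffer, SDS–PAGE, nitrocellulose semi-dry transfer, milk-blocked in TBST, primary antibodies (p-p53 Ser15, p53 DO1, β-actin) overnight at 4 °C, secondary 1 h, ECL detection; triplicate experiments.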

[3] = Cell cycle arrest in human NTUB1 cells assessed as accumulation at subG1 phase at 50 uM after 24 hrs by propidium iodide staining based flow cytometric analysis (reference value: 6.68%); assay type: functional
How it was run: (§2)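 8×10^5 NTUB1 cells plated, treated 24 h (alongside 10 µM cisplatin, 1 mM NAC, 50 µM H2O2 controls); harvested by trypsinization, fixed overnight in ice-cold MeOH at −20 °C, stained with 50 µg/mL propidium iodide plus 50 µg/mL RNase A in PBS 30 min at room temperature; cell-cycle phase fractions and sub-G1 (apoptotic) DNA content by FACScan flow cytometry; three independent experiments.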

[4] = test system: NTUB1; experiment: Induction of apoptosis in human NTUB1 cells assessed as activation of caspase 3 at 10 to 50 uM by Western blot analysis; assay type: functional, cell-based
[5] = Cytotoxicity against human NTUB1 cells after 72 hrs by MTT assay; assay type: functional, cell-based; settings: NTUB1, 72 h
How it was run: (§3)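 Cells seeded 1800/well in 96-well plates, preincubated overnight at 37 °C, then exposed to graded concentrations for 72 h at 37 °C (NTUB1, PC3 in RPMI 1640; SV-HUC1 in F12; 10% FBS, 5% CO2). MTT (2 mg/mL) added 3 h, formazan dissolved in DMSO, absorbance 540 nm; viability as percent of control; IC50 by median-effect analysis, mean ± SD.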

[6] = Cell cycle arrest in human NTUB1 cells assessed as accumulation at S phase at 50 uM after 24 hrs by propidium iodide staining based flow cytometric analysis (reference value: 20.37%); assay type: functional; how it was run: as §2
[7] = Increase in ROS generation in human NTUB1 cells at 10 uM after 24 hrs by H2DCFDA staining based flow cytometeric analysis relative to control; assay type: functional
How it was run: (§4)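 NTUB1 cells (3×10^5 per 6 cm dish) treated 24 h (20 µM cisplatin and 1 mM NAC controls; medium-only control); 10 µM H2DCFDA added 30 min before harvest; trypsinized, PBS-washed, DCF green fluorescence (525 nm band pass, region M1) measured immediately by flow cytometry; percent change vs control; mean ± SD, n = 3.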

[8] = Induction of apoptosis in human NTUB1 cells assessed as increase in JC-1 probe monomers at 25 uM after 24 hrs by flow cytometric analysis; assay type: functional; how it was run: as §1
[9] = Cell cycle arrest in human NTUB1 cells assessed as accumulation at S phase at 25 uM after 24 hrs by propidium iodide staining based flow cytometric analysis (reference value: 20.37%); assay type: functional; how it was run: as §2
[10] = Cell cycle arrest in human NTUB1 cells assessed as accumulation at G2/M phase at 50 uM after 24 hrs by propidium iodide staining based flow cytometric analysis (reference value: 20.37%); assay type: functional; how it was run: as §2
[11] = Induction of apoptosis in human NTUB1 cells assessed as decrease in JC-1 aggregation at 10 uM after 24 hrs by flow cytometric analysis; assay type: functional; design: scale not given: the % may be the effect or the level left
How it was run: (§5)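 NTUB1 bladder carcinoma cells (3 × 10^5) in RPMI 1640 with 10% FBS at 37 °C, 5% CO2, exposed to test agent (10, 25 or 50 µM) with 10 µM CCCP as positive control. Stained 30 min with 1 µM JC-1 in medium, washed, trypsinised, resuspended in PBS/2% BSA. Flow cytometry read green monomer and red aggregate fluorescence; the aggregate/monomer ratio represents membrane potential.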

[12] = Cell cycle arrest in human NTUB1 cells assessed as accumulation at subG1 phase at 25 uM after 24 hrs by propidium iodide staining based flow cytometric analysis (reference value: 6.68%); assay type: functional; how it was run: as §2
[13] = Increase in ROS generation in human NTUB1 cells at 25 uM after 24 hrs by H2DCFDA staining based flow cytometeric analysis relative to control; assay type: functional; how it was run: as §4
[14] = Cell cycle arrest in human NTUB1 cells assessed as accumulation at G2/M phase at 75 uM after 24 hrs by propidium iodide staining based flow cytometric analysis (reference value: 20.37%); assay type: functional; how it was run: as §2
[15] = test system: PC-3; experiment: Cytotoxicity against human PC3 cells after 72 hrs by MTT assay; assay type: functional, cell-based; how it was run: as §3
[16] = Induction of apoptosis in human NTUB1 cells assessed as decrease in JC-1 aggregation at 50 uM after 24 hrs by flow cytometric analysis; assay type: functional; design: scale not given: the % may be the effect or the level left; how it was run: as §1
[17] = Induction of apoptosis in human NTUB1 cells assessed as decrease in JC-1 aggregation at 25 uM after 24 hrs by flow cytometric analysis; assay type: functional; design: scale not given: the % may be the effect or the level left; how it was run: as §1
[18] = Cell cycle arrest in human NTUB1 cells assessed as accumulation at subG1 phase after 24 hrs by propidium iodide staining based flow cytometric analysis; assay type: functional; how it was run: as §2
[19] = Cell cycle arrest in human NTUB1 cells assessed as accumulation at G2/M phase at 25 uM after 24 hrs by propidium iodide staining based flow cytometric analysis (reference value: 20.37%); assay type: functional; how it was run: as §2
[20] = Induction of apoptosis in human NTUB1 cells assessed as increase in JC-1 probe monomers at 10 uM after 24 hrs by flow cytometric analysis; assay type: functional; how it was run: as §5
[21] = Cell cycle arrest in human NTUB1 cells assessed as accumulation at G1 phase at 50 uM after 24 hrs by propidium iodide staining based flow cytometric analysis (reference value: 50.64%); assay type: functional; how it was run: as §2
[22] = Cell cycle arrest in human NTUB1 cells assessed as accumulation at G1 phase at 75 uM after 24 hrs by propidium iodide staining based flow cytometric analysis (reference value: 50.64%); assay type: functional; how it was run: as §2
[23] = Cell cycle arrest in human NTUB1 cells assessed as accumulation at G1 phase at 25 uM after 24 hrs by propidium iodide staining based flow cytometric analysis (reference value: 50.64%); assay type: functional; how it was run: as §2
[24] = Cell cycle arrest in human NTUB1 cells assessed as accumulation at subG1 phase at 75 uM after 24 hrs by propidium iodide staining based flow cytometric analysis (reference value: 6.68%); assay type: functional; how it was run: as §2
[25] = Cell cycle arrest in human NTUB1 cells assessed as accumulation at S phase at 75 uM after 24 hrs by propidium iodide staining based flow cytometric analysis (reference value: 20.37%); assay type: functional; how it was run: as §2
[26] = Cytotoxicity against immortalized human SV-HUC1 cells after 72 hrs by MTT assay; assay type: cell-based; settings: sv-huc1, 72 h; how it was run: as §3

## C=C(C)[C@@H]1CC[C@]2(C)[C@H](C(=O)C=C3[C@@H]4C[C@@](C)(C(=O)NC(C)C)CC[C@]4(C)CC[C@]32C)[C@@]1(C)CCC(=O)NC(C)C
[1]
  Activity: 55.65%
[2]
  Activity: Dose-dependent effect
[3]
  Activity: 55.7%
[4]
  Activity: inactive
[5]
  pIC50: 5.32
[6]
  Activity: 3.15%
[7]
  Activity: 66.1%
[8]
  Activity: 87.17%
[9]
  Activity: 12.7%
[10]
  Activity: 5.22%
[11]
  Activity: 5.45%
[12]
  Activity: 20.4%
[13]
  Activity: 85.6%
[14]
  Activity: 4%
[15]
  Activity: Active
[16]
  Activity: 44.07%
[17]
  Activity: 12.65%
[18]
  Activity: Dose-dependent effect
[19]
  Activity: 12.7%
[20]
  Activity: 94.14%
[21]
  Activity: 35.7%
[22]
  Activity: 14.7%
[23]
  Activity: 49.5%
[24]
  Activity: 78.4%
[25]
  Activity: 2.79%
[26]
  Activity: Non-toxic
